The structures appear in SMILES notation.

The species entered for test [1] is Cavia porcellus. Put plainly: Compound was tested for calcium channel agonistic activity, causing a 50% increase of the maximum contractile response on guinea pig left atrium. It counts as functional, Cardiac atrium. The gist of the method: (§1)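 Guinea pig left atrium (GPLA) preparation exposed to increasing test compound concentrations. […] Number of experiments varies per compound. For weak responders, percent increase in contractile force recorded at individual concentrations.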

Test [2] is filed under the species Cavia porcellus. The experiment in a line: Inhibition of carbachol-induced tonic contractile response in guinea pig ileal longitudinal smooth muscle. Format: functional. In a few lines: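 Guinea pig ileal longitudinal smooth muscle contracted by the muscarinic agonist carbachol (1.6 × 10⁻⁷ M). Slow, Ca²⁺-dependent tonic component measured. […] Reported ± SEM, n = 3.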

The species named for test [3] is Cavia porcellus. The experiment in a line: Calcium channel agonist activity causing a 50% increase in maximum contractile response on guinea pig left atrium; No effect. Format: functional, Cardiac atrium. In a few lines:
as §1

The species named for test [4] is Cavia porcellus. Put plainly: Calcium channel agonist activity causing a 50% increase in maximum contractile response on guinea pig left atrium; 'c' means Weak agonist. It counts as functional, Cardiac atrium. The gist of the method:
as §1

Where [5] appears, read: Cavia porcellus, Cardiac atrium.

As to `CC1=NC(C)=C([N+](=O)[O-])C(c2cccnc2)/C1=C(\O)OC1CCCCC1` (configuration not stated), the EC50 in test [1] (setting [5]) was found to be 2.76 µM.

Regarding `CC1=NC(C)=C([N+](=O)[O-])C(c2ccncc2)/C1=C(\O)OC1CCCCC1` (configuration not stated), the EC50 in test [1] (setting [5]) stood at 4.94 µM.

Take `CCO/C(O)=C1\C(C)=NC(C)=C([N+](=O)[O-])C1c1ccncc1` (configuration not stated): the EC50 in test [1] (setting [5]) worked out at 6.46 µM.

As for `COCCO/C(O)=C1\C(C)=NC(C)=C([N+](=O)[O-])C1c1cccnc1` (configuration not stated), the EC50 in test [1] (setting [5]) was 49.4 µM.

In the case of `CC1=NC(C)=C([N+](=O)[O-])C(c2cccnc2)/C1=C(\O)OC(C)(C)C` (configuration not stated), the EC50 in test [1] (setting [5]) was 14.6 µM.

With `CO/C(O)=C1\C(C)=NC(C)=C([N+](=O)[O-])C1c1ccncc1` (configuration not stated), the EC50 in test [1] (setting [5]) was determined as 48.5 µM.

For the compound `CC1=NC(C)=C([N+](=O)[O-])C(c2ccccn2)/C1=C(\O)OCC(C)C` (configuration not stated), in test [2] (Cavia porcellus), the 50% inhibitory concentration (IC50) is 2.61 µM. Moreover, the EC50 in test [1] (setting [5]) was found to be 9.1 µM.

Consider `COCCO/C(O)=C1\C(C)=NC(C)=C([N+](=O)[O-])C1c1ccncc1` (configuration not stated), for which, in test [1] (setting [5]), the EC50 was 37.7 µM.

Regarding `CC1=NC(C)=C([N+](=O)[O-])C(c2ccncc2)/C1=C(\O)OC1CCCC1` (configuration not stated), the EC50 in test [1] (setting [5]) amounted to 4.25 µM.

For `CC1=NC(C)=C([N+](=O)[O-])C(c2cccnc2)/C1=C(\O)OCC(C)C` (configuration not stated), the EC50 in test [1] (setting [5]) was 1.74 µM.

As to `CC1=NC(C)=C([N+](=O)[O-])C(c2ccccn2)/C1=C(\O)OC(C)(C)C` (configuration not stated), in test [2] (Cavia porcellus), the IC50 worked out at 1.93 µM. Also, in test [1] (setting [5]), the EC50 was 1810 µM.

In the case of `COCCO/C(O)=C1\C(C)=NC(C)=C([N+](=O)[O-])C1c1ccccn1` (configuration not stated), in test [2] (Cavia porcellus), the IC50 turned out to be 94.7 µM. Besides, the EC50 in test [1] (setting [5]) was 9.7 µM.

Turning to `CC1=NC(C)=C([N+](=O)[O-])C(c2ccncc2)/C1=C(\O)OCC(C)C` (configuration not stated), the EC50 in test [1] (setting [5]) was determined as 8.51 µM.

The compound `CO/C(O)=C1\C(C)=NC(C)=C([N+](=O)[O-])C1c1ccccn1` (configuration not stated) showed an IC50 in test [2] (Cavia porcellus) of 212 µM. Further, in test [3], the EC50 result is recorded as “Not Active”.

With `CC1=NC(C)=C([N+](=O)[O-])C(c2ccccn2)/C1=C(\O)OC1CCCC1` (configuration not stated), half-maximal inhibition in test [2] (Cavia porcellus) (IC50) was put at 0.45 µM. Besides, the EC50 in test [1] (setting [5]) stood at 19.8 µM.

For `CCO/C(O)=C1\C(C)=NC(C)=C([N+](=O)[O-])C1c1cccnc1` (configuration not stated), the EC50 in test [1] (setting [5]) worked out at 8.84 µM.

Take `CO/C(O)=C1\C(C)=NC(C)=C([N+](=O)[O-])C1c1cccnc1` (configuration not stated): the EC50 in test [1] (setting [5]) was found to be 70 µM.

On to `CC1=NC(C)=C([N+](=O)[O-])C(c2cccnc2)/C1=C(\O)OC1CCCC1` (configuration not stated), for which, in test [1] (setting [5]), the EC50 was found to be 3.28 µM.

Consider `CCO/C(O)=C1\C(C)=NC(C)=C([N+](=O)[O-])C1c1ccccn1` (configuration not stated), for which, in test [2] (Cavia porcellus), the half-maximal inhibitory concentration (IC50) was 5 µM. Moreover, the EC50 in test [1] (setting [5]) is 22.8 µM.

On to `CC1=NC(C)=C([N+](=O)[O-])C(c2ccncc2)/C1=C(\O)OC(C)(C)C` (configuration not stated), for which the EC50 in test [1] (setting [5]) was determined as 2.82 µM.

In test [2], `CC1=NC(C)=C([N+](=O)[O-])C(c2ccccn2)/C1=C(\O)OC1CCCCC1` (single isomer, unassigned; (+)) gave a half-maximal inhibitory concentration (IC50) of 5.27 µM. Besides, the EC50 in test [1] amounted to 8.45 µM.

`CC1=NC(C)=C([N+](=O)[O-])C(c2ccccn2)/C1=C(\O)OC1CCCCC1` (single isomer, unassigned; (-)) showed an IC50 in test [2] of 0.0748 µM. Also, the EC50 entry in test [4] was “Partial agonist”.

Turning to `CC1=NC(C)=C([N+](=O)[O-])C(c2ccccn2)/C1=C(\O)OC1CCCCC1` (stereo in doubt; 14a), the IC50 in test [2] came to 0.842 µM. For the same compound, the EC50 in test [1] is 3.7 µM.

(Values after ChEMBL document CHEMBL1131300, “Synthesis and calcium channel-modulating effects of alkyl (or cycloalkyl) 1,4-dihydro-2,6-dimethyl-3-nitro-4-pyridyl-5-pyridinecarboxylate racemates and enantiomers” (J Med Chem, 1998).)
